Measured values reported in ChEMBL document CHEMBL5058577, “EUbOPEN Chemogenomics Library 2 (Multiplex)” (2022).

System: U2OS
Assay: Multiplex assay against U2OS
Format: toxicity, cell-based
Conditions: human
Method in brief: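 Compound was added to live cells that had been stained at seeding with Hoechst33342, BioTracker Green Microtubule Cytoskeleton Dye, MitoTracker Red and Annexin V Alexa Fluor 680, and imaging followed on a CQ1 microscope at 37°C and 5% CO2. CellPathfinder machine-learning gating divided cells into Hoechst high-intensity objects or normal cells, normal cells into healthy, pyknosed or fragmented nuclei, and pyknosed cells into mitotic or apoptotic. Tubulin, mitochondrial-mass and membrane-permeability phenotypes are per cents of healthy-nucleus cells.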

[1] = 12 h, 1 µM, compound concentration 1 uM, replicate 1
[2] = 12 h, 1 µM, compound concentration 1 uM, replicate 2
[3] = 12 h, 10 µM, compound concentration 10 uM, replicate 1
[4] = 12 h, 10 µM, compound concentration 10 uM, replicate 2
[5] = 24 h, 1 µM, compound concentration 1 uM, replicate 1
[6] = 24 h, 1 µM, compound concentration 1 uM, replicate 2
[7] = 24 h, 10 µM, compound concentration 10 uM, replicate 1
[8] = 24 h, 10 µM, compound concentration 10 uM, replicate 2
[9] = 48 h, 1 µM, compound concentration 1 uM, replicate 1
[10] = 48 h, 1 µM, compound concentration 1 uM, replicate 2
[11] = 48 h, 10 µM, compound concentration 10 uM, replicate 1
[12] = 48 h, 10 µM, compound concentration 10 uM, replicate 2

## Cc1noc(-c2ccc(-c3ccc(CC(=O)O)cc3)cc2)c1NC(=O)O[C@H](C)c1ccccc1Cl
[1]
  Population Apoptotic (%): 95%
  Population Fragmented Nuclei (%): 21%
  Population Healthy Nuclei (%): 69%
  Population Hoechst High Intensity Objects (%): 4%
  Population Membrane Permeable-Phenotype (%): 7%
  Population Mitochondria Different-Phenotype (%): 5%
  Population Mitotic Cells (%): 5%
  Population Normal (%): 95%
  Population Pyknosed Nuclei (%): 9%
  Population Tubulin-Different-Phenotype (%): 4%
  Total Cell Count: 231
[2]
  Population Apoptotic (%): 85%
  Population Fragmented Nuclei (%): 19%
  Population Healthy Nuclei (%): 74%
  Population Hoechst High Intensity Objects (%): 0%
  Population Membrane Permeable-Phenotype (%): 2%
  Population Mitochondria Different-Phenotype (%): 2%
  Population Mitotic Cells (%): 14%
  Population Normal (%): 99%
  Population Pyknosed Nuclei (%): 7%
  Total Cell Count: 101
[3]
  Population Apoptotic (%): 78%
  Population Fragmented Nuclei (%): 29%
  Population Healthy Nuclei (%): 61%
  Population Hoechst High Intensity Objects (%): 2%
  Population Membrane Permeable-Phenotype (%): 11%
  Population Mitochondria Different-Phenotype (%): 4%
  Population Mitotic Cells (%): 21%
  Population Normal (%): 97%
  Population Pyknosed Nuclei (%): 9%
  Population Tubulin-Different-Phenotype (%): 6%
  Total Cell Count: 242
[4]
  Population Apoptotic (%): 71%
  Population Fragmented Nuclei (%): 11%
  Population Healthy Nuclei (%): 83%
  Population Membrane Permeable-Phenotype (%): 6%
  Population Mitochondria Different-Phenotype (%): 2%
  Population Mitotic Cells (%): 28%
  Population Pyknosed Nuclei (%): 5%
  Total Cell Count: 138
[5]
  Population Apoptotic (%): 96%
  Population Fragmented Nuclei (%): 19%
  Population Healthy Nuclei (%): 70%
  Population Hoechst High Intensity Objects (%): 2%
  Population Membrane Permeable-Phenotype (%): 5%
  Population Mitochondria Different-Phenotype (%): 4%
  Population Mitotic Cells (%): 3%
  Population Normal (%): 97%
  Population Pyknosed Nuclei (%): 9%
  Population Tubulin-Different-Phenotype (%): 3%
  Total Cell Count: 277
[6]
  Population Apoptotic (%): 77%
  Population Fragmented Nuclei (%): 15%
  Population Healthy Nuclei (%): 77%
  Population Hoechst High Intensity Objects (%): 0%
  Population Membrane Permeable-Phenotype (%): 4%
  Population Mitochondria Different-Phenotype (%): 3%
  Population Mitotic Cells (%): 22%
  Population Normal (%): 99%
  Population Pyknosed Nuclei (%): 7%
  Population Tubulin-Different-Phenotype (%): 6%
  Total Cell Count: 125
[7]
  Population Apoptotic (%): 92%
  Population Fragmented Nuclei (%): 24%
  Population Healthy Nuclei (%): 65%
  Population Hoechst High Intensity Objects (%): 1%
  Population Membrane Permeable-Phenotype (%): 11%
  Population Mitochondria Different-Phenotype (%): 2%
  Population Mitotic Cells (%): 7%
  Population Normal (%): 98%
  Population Pyknosed Nuclei (%): 10%
  Population Tubulin-Different-Phenotype (%): 5%
  Total Cell Count: 260
[8]
  Population Apoptotic (%): 90%
  Population Fragmented Nuclei (%): 12%
  Population Healthy Nuclei (%): 80%
  Population Hoechst High Intensity Objects (%): 2%
  Population Membrane Permeable-Phenotype (%): 7%
  Population Mitotic Cells (%): 9%
  Population Normal (%): 97%
  Population Pyknosed Nuclei (%): 7%
  Population Tubulin-Different-Phenotype (%): 4%
  Total Cell Count: 154
[9]
  Population Apoptotic (%): 97%
  Population Fragmented Nuclei (%): 15%
  Population Healthy Nuclei (%): 75%
  Population Hoechst High Intensity Objects (%): 1%
  Population Membrane Permeable-Phenotype (%): 6%
  Population Mitochondria Different-Phenotype (%): 3%
  Population Mitotic Cells (%): 2%
  Population Normal (%): 98%
  Population Pyknosed Nuclei (%): 9%
  Population Tubulin-Different-Phenotype (%): 3%
  Total Cell Count: 408
[10]
  Population Apoptotic (%): 86%
  Population Fragmented Nuclei (%): 18%
  Population Healthy Nuclei (%): 72%
  Population Hoechst High Intensity Objects (%): 0%
  Population Mitochondria Different-Phenotype (%): 4%
  Population Mitotic Cells (%): 13%
  Population Normal (%): 100%
  Population Pyknosed Nuclei (%): 8%
  Population Tubulin-Different-Phenotype (%): 4%
  Total Cell Count: 170
[11]
  Population Apoptotic (%): 92%
  Population Fragmented Nuclei (%): 19%
  Population Healthy Nuclei (%): 72%
  Population Hoechst High Intensity Objects (%): 3%
  Population Membrane Permeable-Phenotype (%): 7%
  Population Mitochondria Different-Phenotype (%): 3%
  Population Mitotic Cells (%): 7%
  Population Normal (%): 96%
  Population Pyknosed Nuclei (%): 8%
  Population Tubulin-Different-Phenotype (%): 5%
  Total Cell Count: 344
[12]
  Population Apoptotic (%): 85%
  Population Fragmented Nuclei (%): 9%
  Population Healthy Nuclei (%): 78%
  Population Hoechst High Intensity Objects (%): 4%
  Population Membrane Permeable-Phenotype (%): 6%
  Population Mitochondria Different-Phenotype (%): 2%
  Population Mitotic Cells (%): 14%
  Population Normal (%): 95%
  Population Pyknosed Nuclei (%): 11%
  Population Tubulin-Different-Phenotype (%): 4%
  Total Cell Count: 241
